In ChEMBL document CHEMBL1155318, “Discovery of novel phenethylpyridone derivatives as potent melanin-concentrating hormone 1 receptor antagonists” (Bioorg Med Chem Lett, 2009):

Molecular target: not listed separately
Assay: Inhibition of adrenergic alpha1 receptor
Settings: not given

SMILES | IC50
CCCNCc1ccc(CCn2ccc(OCc3ccc(F)cc3)cc2=O)nc1 | > 5000 nM
CCCNCc1ccc(CCn2ccc(OCc3ccc(F)cc3)cc2=O)cc1 | > 5000 nM

Molecular target: Delta-type opioid receptor (Homo sapiens, UniProt P41143)
Assay: Inhibition of delta-type opioid receptor
Settings: not given

Chain of Delta-type opioid receptor (P41143 whole entry): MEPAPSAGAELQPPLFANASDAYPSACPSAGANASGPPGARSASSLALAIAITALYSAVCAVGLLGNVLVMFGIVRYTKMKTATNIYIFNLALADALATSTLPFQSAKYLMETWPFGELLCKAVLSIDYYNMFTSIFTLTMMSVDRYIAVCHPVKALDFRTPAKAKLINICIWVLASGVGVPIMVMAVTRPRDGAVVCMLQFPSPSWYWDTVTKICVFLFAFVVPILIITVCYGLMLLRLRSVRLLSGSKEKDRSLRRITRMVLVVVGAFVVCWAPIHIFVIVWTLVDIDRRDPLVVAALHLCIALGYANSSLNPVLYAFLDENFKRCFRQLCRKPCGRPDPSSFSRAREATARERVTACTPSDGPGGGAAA

SMILES | IC50
CCCNCc1ccc(CCn2ccc(OCc3ccc(F)cc3)cc2=O)nc1 | > 5000 nM
CCCNCc1ccc(CCn2ccc(OCc3ccc(F)cc3)cc2=O)cc1 | > 5000 nM

Molecular target: Histamine H2 receptor (Homo sapiens, UniProt P25021)
Assay: Inhibition of histamine H2 receptor
Settings: not given

Chain of Histamine H2 receptor (P25021 whole entry): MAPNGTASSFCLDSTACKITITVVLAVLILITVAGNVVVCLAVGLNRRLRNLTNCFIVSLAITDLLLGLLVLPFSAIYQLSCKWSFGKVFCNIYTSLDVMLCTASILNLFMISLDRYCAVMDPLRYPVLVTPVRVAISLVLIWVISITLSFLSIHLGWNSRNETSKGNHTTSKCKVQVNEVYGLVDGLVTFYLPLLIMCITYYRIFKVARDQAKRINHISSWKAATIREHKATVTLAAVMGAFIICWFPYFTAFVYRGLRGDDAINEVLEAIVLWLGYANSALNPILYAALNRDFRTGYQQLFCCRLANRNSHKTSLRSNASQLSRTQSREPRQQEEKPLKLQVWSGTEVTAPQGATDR

SMILES | IC50
CCCNCc1ccc(CCn2ccc(OCc3ccc(F)cc3)cc2=O)nc1 | > 5000 nM
CCCNCc1ccc(CCn2ccc(OCc3ccc(F)cc3)cc2=O)cc1 | > 5000 nM

Molecular target: Mu-type opioid receptor (Homo sapiens, UniProt P35372)
Assay: Inhibition of mu-type opioid receptor
Settings: not given

Chain of Mu-type opioid receptor (P35372 whole entry): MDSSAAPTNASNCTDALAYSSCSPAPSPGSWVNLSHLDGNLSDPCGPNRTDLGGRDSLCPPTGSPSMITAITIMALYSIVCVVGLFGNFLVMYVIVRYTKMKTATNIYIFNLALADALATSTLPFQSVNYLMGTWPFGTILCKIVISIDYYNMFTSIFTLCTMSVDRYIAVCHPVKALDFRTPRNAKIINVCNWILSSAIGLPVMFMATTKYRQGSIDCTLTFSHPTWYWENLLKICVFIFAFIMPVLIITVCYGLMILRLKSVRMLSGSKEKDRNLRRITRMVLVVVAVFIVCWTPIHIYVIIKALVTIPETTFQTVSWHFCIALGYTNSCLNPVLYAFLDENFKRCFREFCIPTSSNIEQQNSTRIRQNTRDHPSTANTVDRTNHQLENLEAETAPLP

SMILES | IC50
CCCNCc1ccc(CCn2ccc(OCc3ccc(F)cc3)cc2=O)nc1 | > 5000 nM
CCCNCc1ccc(CCn2ccc(OCc3ccc(F)cc3)cc2=O)cc1 | > 5000 nM

Molecular target: T1, Muscarinic acetylcholine receptor M1 (Homo sapiens, UniProt P11229)
T1 sequence (P11229 whole entry): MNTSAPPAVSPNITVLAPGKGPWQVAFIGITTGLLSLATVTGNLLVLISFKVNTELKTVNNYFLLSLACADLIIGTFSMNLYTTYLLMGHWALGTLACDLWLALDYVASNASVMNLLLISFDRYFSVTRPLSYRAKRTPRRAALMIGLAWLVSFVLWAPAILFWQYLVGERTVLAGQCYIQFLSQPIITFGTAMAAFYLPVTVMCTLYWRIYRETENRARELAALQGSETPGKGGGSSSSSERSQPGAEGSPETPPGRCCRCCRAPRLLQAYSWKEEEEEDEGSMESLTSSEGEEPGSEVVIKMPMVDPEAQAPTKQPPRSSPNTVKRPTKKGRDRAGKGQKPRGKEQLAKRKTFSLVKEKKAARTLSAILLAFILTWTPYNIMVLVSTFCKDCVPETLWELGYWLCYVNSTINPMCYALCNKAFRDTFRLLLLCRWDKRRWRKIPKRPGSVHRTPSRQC
Assay: Inhibition of muscarinic M1 receptor
Settings: not given

SMILES | IC50
CCCNCc1ccc(CCn2ccc(OCc3ccc(F)cc3)cc2=O)nc1 | > 5000 nM
CCCNCc1ccc(CCn2ccc(OCc3ccc(F)cc3)cc2=O)cc1 | > 5000 nM

Molecular target: Voltage-gated inwardly rectifying potassium channel KCNH2 (Homo sapiens, UniProt Q12809)
Assay: Inhibition of human ERG potassium channel 1
Settings: not given

Chain of Voltage-gated inwardly rectifying potassium channel KCNH2 (Q12809 whole entry): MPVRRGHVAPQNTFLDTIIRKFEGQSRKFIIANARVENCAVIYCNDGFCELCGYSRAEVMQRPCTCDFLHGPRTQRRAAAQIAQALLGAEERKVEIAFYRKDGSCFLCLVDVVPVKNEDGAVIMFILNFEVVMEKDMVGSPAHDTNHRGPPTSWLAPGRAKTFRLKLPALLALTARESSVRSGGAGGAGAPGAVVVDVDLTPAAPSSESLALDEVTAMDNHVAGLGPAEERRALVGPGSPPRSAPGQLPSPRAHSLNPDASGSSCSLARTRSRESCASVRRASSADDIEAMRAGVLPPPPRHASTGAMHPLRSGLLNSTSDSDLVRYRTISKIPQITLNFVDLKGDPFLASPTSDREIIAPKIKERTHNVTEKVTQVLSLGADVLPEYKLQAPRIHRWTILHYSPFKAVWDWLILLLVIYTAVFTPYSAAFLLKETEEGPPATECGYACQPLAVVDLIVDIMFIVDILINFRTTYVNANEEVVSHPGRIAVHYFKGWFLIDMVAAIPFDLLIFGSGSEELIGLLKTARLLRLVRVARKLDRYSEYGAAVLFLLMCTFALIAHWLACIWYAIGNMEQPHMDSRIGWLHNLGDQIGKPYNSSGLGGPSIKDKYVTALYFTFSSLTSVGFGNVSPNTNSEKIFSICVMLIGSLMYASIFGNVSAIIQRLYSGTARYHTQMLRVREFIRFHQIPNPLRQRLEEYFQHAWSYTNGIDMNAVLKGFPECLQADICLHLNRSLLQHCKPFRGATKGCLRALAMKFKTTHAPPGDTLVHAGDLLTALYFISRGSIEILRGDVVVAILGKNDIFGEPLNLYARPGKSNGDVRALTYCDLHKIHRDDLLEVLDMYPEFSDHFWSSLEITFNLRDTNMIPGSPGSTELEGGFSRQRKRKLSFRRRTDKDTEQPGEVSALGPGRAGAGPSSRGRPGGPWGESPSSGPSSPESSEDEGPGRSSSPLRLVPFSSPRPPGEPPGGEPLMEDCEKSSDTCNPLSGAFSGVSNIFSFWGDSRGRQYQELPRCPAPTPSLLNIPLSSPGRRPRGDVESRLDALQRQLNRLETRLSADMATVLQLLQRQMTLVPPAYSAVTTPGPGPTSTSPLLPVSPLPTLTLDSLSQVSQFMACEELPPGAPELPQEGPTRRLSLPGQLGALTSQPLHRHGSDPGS

SMILES | IC50
CCCNCc1ccc(CCn2ccc(OCc3ccc(F)cc3)cc2=O)nc1 | 5100 nM

System: not listed separately
Assay: Metabolic stability in human liver microsomes after 30 mmins
Format: ADME, Microsome
Settings: read-out: Stability
Outline: (§1)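 Hepatic microsomes (human or mouse) are incubated with compound for 30 min. The read-out is % of parent remaining. Values are means of n = 2.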

SMILES | remaining at 30 min
CCCN(C)Cc1ccc(CCn2ccc(OCc3ccc(F)cc3)cc2=O)cc1 | 58%
CCCNCc1ccc(CCn2ccc(OCc3ccc(F)cc3)cc2=O)cn1 | 87%
CCCN(CCF)Cc1ccc(CCn2ccc(OCc3ccc(F)cc3)cc2=O)cc1 | 0%
CCCNCc1ccc(COn2ccc(OCc3ccc(F)cc3)cc2=O)cc1 | 72%
CCCNCc1ccc(CCn2ccc(OCc3ccc(F)cc3)cc2=O)nc1 | 91%
CCCN(Cc1ccc(CCn2ccc(OCc3ccc(F)cc3)cc2=O)cc1)C1CCCC1 | 1%
CCCN(Cc1ccc(CCn2ccc(OCc3ccc(F)cc3)cc2=O)cc1)CC(C)C | 0%
CCCNCc1ccc(CCn2ccc(OCc3ccc(F)cc3)cc2=O)cc1 | 85%
CCN(CC)Cc1ccc(CCn2ccc(OCc3ccc(F)cc3)cc2=O)cc1 | 54%
CCCN(CC)Cc1ccc(CCn2ccc(OCc3ccc(F)cc3)cc2=O)cc1 | 26%
CCCN(CCOC)Cc1ccc(CCn2ccc(OCc3ccc(F)cc3)cc2=O)cc1 | 0%
CCCN(Cc1ccc(CCn2ccc(OCc3ccc(F)cc3)cc2=O)cc1)C(C)C | 4%
CCCN(CCC)Cc1ccc(CCn2ccc(OCc3ccc(F)cc3)cc2=O)cc1 | 1%
O=c1cc(OCc2ccc(F)cc2)ccn1CCc1ccc(CN2CCCC2)cc1 | 60%

Molecular target: Histamine H3 receptor (Homo sapiens, UniProt Q9Y5N1)
Assay: Inhibition of histamine H3 receptor
Settings: not given

Chain of Histamine H3 receptor (Q9Y5N1 whole entry): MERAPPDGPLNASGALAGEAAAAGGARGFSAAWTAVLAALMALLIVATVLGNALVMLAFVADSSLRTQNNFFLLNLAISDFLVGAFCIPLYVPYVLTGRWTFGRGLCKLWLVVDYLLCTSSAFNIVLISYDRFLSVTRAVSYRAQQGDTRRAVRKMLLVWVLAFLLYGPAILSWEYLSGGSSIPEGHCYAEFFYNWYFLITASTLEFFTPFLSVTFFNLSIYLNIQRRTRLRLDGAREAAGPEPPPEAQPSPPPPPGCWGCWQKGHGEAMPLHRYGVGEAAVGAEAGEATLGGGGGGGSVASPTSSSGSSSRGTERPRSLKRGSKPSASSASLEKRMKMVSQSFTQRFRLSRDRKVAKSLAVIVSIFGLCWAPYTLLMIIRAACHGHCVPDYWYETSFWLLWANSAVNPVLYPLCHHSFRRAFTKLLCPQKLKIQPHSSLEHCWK

SMILES | IC50
CCCNCc1ccc(CCn2ccc(OCc3ccc(F)cc3)cc2=O)nc1 | > 5000 nM
CCCNCc1ccc(CCn2ccc(OCc3ccc(F)cc3)cc2=O)cc1 | > 5000 nM

Molecular target: T2, Melanin-concentrating hormone receptor 1 (Homo sapiens, UniProt Q99705)
Assay: Displacement of [125I]MCH from human recombinant MCH1R expressed on CHOK1 cell membrane
Format: cell membranes, CHO-K1
Settings: not given
Outline: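 Competition binding with [125I]MCH on membranes of CHO-K1 cells expressing human recombinant MCH-1R. Inhibition of radioligand binding is measured. Values are means of n = 2.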

T2 sequence (Q99705 whole entry): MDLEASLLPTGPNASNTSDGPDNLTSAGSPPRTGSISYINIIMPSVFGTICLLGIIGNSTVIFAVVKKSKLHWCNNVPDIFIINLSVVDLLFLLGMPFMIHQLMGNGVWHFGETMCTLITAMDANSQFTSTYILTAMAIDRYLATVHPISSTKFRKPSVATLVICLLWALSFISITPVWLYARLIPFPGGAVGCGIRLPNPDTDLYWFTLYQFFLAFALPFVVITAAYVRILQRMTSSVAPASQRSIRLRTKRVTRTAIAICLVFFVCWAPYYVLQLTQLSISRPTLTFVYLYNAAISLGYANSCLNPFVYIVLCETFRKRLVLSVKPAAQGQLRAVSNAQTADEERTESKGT

SMILES | IC50
O=c1cc(OCc2ccc(F)cc2)ccn1-c1cccc(OCCN2CCCC2)c1 | > 1000 nM
CCCN(C)Cc1ccc(CCn2ccc(OCc3ccc(F)cc3)cc2=O)cc1 | 3.5 nM
O=c1cc(OCc2ccc(F)cc2)ccn1Cc1cccc(OCCN2CCCC2)c1 | 29 nM
O=c1cc(OCc2ccc(F)cc2)ccn1CCc1ccc(N2CCCC2)cc1 | > 1000 nM
O=c1cc(OCc2ccc(F)cc2)ccn1Cc1cccc(OCCCN2CCCC2)c1 | 30 nM
CCCNCc1ccc(CCn2ccc(OCc3ccc(F)cc3)cc2=O)cn1 | 11 nM
CCCN(CCF)Cc1ccc(CCn2ccc(OCc3ccc(F)cc3)cc2=O)cc1 | 11 nM
CCCNCc1ccc(COn2ccc(OCc3ccc(F)cc3)cc2=O)cc1 | 34 nM
CCCNCc1ccc(CCn2ccc(OCc3ccc(F)cc3)cc2=O)nc1 | 7 nM
CCCN(Cc1ccc(CCn2ccc(OCc3ccc(F)cc3)cc2=O)cc1)C1CCCC1 | 3.5 nM
O=c1cc(OCc2ccc(F)cc2)ccn1-c1ccc(CN2CCCC2)cc1 | > 1000 nM
CCCN(Cc1ccc(CCn2ccc(OCc3ccc(F)cc3)cc2=O)cc1)CC(C)C | 4.9 nM
CCCN(CC)Cc1ccc(CCn2ccc(OCc3ccc(F)cc3)cc2=O)cc1 | 4.4 nM
CCCN(CCOC)Cc1ccc(CCn2ccc(OCc3ccc(F)cc3)cc2=O)cc1 | 5.4 nM
CCCN(Cc1ccc(CCn2ccc(OCc3ccc(F)cc3)cc2=O)cc1)C(C)C | 5.2 nM
CCCN(CCC)Cc1ccc(CCn2ccc(OCc3ccc(F)cc3)cc2=O)cc1 | 3.3 nM
O=c1cc(OCc2ccc(F)cc2)ccn1-c1ccc(OCCN2CCCC2)cc1 | 5.6 nM
O=c1cc(OCc2ccc(F)cc2)ccn1CCc1ccc(CN2CCCC2)cc1 | 5 nM

Molecular target: Kappa-type opioid receptor (Homo sapiens, UniProt P41145)
Assay: Inhibition of kappa-type opioid receptor
Settings: not given

Chain of Kappa-type opioid receptor (P41145 whole entry): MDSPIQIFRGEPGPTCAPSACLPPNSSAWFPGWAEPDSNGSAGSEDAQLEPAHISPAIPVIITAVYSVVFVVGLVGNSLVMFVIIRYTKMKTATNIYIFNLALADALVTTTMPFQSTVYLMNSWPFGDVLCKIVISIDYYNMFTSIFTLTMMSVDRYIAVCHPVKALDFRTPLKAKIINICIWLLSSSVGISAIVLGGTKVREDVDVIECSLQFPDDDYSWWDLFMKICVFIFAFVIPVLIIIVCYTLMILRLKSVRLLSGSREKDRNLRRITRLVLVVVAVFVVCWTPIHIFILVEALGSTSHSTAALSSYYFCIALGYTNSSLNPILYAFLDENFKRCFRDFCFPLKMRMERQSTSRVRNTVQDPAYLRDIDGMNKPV

SMILES | IC50
CCCNCc1ccc(CCn2ccc(OCc3ccc(F)cc3)cc2=O)nc1 | > 5000 nM
CCCNCc1ccc(CCn2ccc(OCc3ccc(F)cc3)cc2=O)cc1 | > 5000 nM

Molecular target: Histamine H1 receptor (Homo sapiens, UniProt P35367)
Assay: Inhibition of histamine H1 receptor
Settings: not given

Chain of Histamine H1 receptor (P35367 whole entry): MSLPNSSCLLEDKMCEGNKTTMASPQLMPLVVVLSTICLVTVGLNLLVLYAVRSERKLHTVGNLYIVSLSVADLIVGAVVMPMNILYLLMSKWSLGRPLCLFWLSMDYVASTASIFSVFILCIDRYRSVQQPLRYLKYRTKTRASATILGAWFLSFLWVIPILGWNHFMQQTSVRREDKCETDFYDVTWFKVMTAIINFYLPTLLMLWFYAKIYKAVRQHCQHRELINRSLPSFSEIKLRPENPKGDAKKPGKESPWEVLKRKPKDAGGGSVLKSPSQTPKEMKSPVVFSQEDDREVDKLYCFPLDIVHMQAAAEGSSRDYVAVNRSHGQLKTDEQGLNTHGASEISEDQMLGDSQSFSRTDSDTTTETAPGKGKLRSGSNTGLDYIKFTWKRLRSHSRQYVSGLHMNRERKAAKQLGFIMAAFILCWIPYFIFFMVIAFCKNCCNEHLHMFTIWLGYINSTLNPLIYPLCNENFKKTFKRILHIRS

SMILES | IC50
CCCNCc1ccc(CCn2ccc(OCc3ccc(F)cc3)cc2=O)nc1 | > 5000 nM
CCCNCc1ccc(CCn2ccc(OCc3ccc(F)cc3)cc2=O)cc1 | > 5000 nM

Molecular target: Adenosine receptor A2a (Homo sapiens, UniProt P29274)
Assay: Inhibition of adenosine receptor A2A
Settings: not given

Chain of Adenosine receptor A2a (P29274 whole entry): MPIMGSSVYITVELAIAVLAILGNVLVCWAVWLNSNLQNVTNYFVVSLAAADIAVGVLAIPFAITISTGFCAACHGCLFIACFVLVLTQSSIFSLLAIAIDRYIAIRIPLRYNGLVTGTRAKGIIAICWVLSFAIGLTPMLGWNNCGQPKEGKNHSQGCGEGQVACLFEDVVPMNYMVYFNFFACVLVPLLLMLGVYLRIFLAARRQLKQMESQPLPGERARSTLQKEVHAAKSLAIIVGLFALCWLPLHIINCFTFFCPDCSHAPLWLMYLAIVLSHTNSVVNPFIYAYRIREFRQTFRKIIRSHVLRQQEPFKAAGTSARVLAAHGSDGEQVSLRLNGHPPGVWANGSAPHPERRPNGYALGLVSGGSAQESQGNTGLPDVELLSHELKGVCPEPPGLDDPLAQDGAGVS

SMILES | IC50
CCCNCc1ccc(CCn2ccc(OCc3ccc(F)cc3)cc2=O)nc1 | > 5000 nM
CCCNCc1ccc(CCn2ccc(OCc3ccc(F)cc3)cc2=O)cc1 | > 5000 nM

Molecular target: T2, Melanin-concentrating hormone receptor 1
Assay: Antagonistic activity against MCH1R expressed on CHOK1 cells assessed as intracellular calcium mobilization by FLIPR
Format: functional, cell-based, CHO-K1
Settings: not given

SMILES | IC50
CCCNCc1ccc(CCn2ccc(OCc3ccc(F)cc3)cc2=O)nc1 | 27 nM
CCCNCc1ccc(CCn2ccc(OCc3ccc(F)cc3)cc2=O)cc1 | 20 nM

Molecular target: Histamine H4 receptor (Homo sapiens, UniProt Q9H3N8)
Assay: Inhibition of histamine H4 receptor
Settings: not given

Chain of Histamine H4 receptor (Q9H3N8 whole entry): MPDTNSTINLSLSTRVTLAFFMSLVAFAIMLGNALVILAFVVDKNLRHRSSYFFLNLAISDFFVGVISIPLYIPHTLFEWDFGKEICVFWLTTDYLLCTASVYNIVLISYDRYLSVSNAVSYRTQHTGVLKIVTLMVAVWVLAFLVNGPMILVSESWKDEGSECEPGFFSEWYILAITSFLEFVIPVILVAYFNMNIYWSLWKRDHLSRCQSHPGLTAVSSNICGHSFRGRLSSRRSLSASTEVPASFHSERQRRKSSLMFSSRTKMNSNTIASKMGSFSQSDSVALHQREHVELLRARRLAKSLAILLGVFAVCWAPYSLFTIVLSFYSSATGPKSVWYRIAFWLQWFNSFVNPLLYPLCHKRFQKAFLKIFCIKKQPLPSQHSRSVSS

SMILES | IC50
CCCNCc1ccc(CCn2ccc(OCc3ccc(F)cc3)cc2=O)nc1 | > 5000 nM
CCCNCc1ccc(CCn2ccc(OCc3ccc(F)cc3)cc2=O)cc1 | > 5000 nM

System: not listed separately
Assay: Metabolic stability in mouse liver microsomes after 30 mmins
Format: ADME, Microsome
Settings: read-out: Stability
Outline: as §1

SMILES | remaining at 30 min
CCCN(C)Cc1ccc(CCn2ccc(OCc3ccc(F)cc3)cc2=O)cc1 | 22%
CCCNCc1ccc(CCn2ccc(OCc3ccc(F)cc3)cc2=O)cn1 | 76%
CCCN(CCF)Cc1ccc(CCn2ccc(OCc3ccc(F)cc3)cc2=O)cc1 | 0%
CCCNCc1ccc(COn2ccc(OCc3ccc(F)cc3)cc2=O)cc1 | 74%
CCCNCc1ccc(CCn2ccc(OCc3ccc(F)cc3)cc2=O)nc1 | 93%
CCCN(Cc1ccc(CCn2ccc(OCc3ccc(F)cc3)cc2=O)cc1)C1CCCC1 | 1%
CCCN(Cc1ccc(CCn2ccc(OCc3ccc(F)cc3)cc2=O)cc1)CC(C)C | 0%
CCCNCc1ccc(CCn2ccc(OCc3ccc(F)cc3)cc2=O)cc1 | 62%
CCN(CC)Cc1ccc(CCn2ccc(OCc3ccc(F)cc3)cc2=O)cc1 | 26%
CCCN(CC)Cc1ccc(CCn2ccc(OCc3ccc(F)cc3)cc2=O)cc1 | 6%
CCCN(CCOC)Cc1ccc(CCn2ccc(OCc3ccc(F)cc3)cc2=O)cc1 | 0%
CCCN(Cc1ccc(CCn2ccc(OCc3ccc(F)cc3)cc2=O)cc1)C(C)C | 1%
CCCN(CCC)Cc1ccc(CCn2ccc(OCc3ccc(F)cc3)cc2=O)cc1 | 1%
O=c1cc(OCc2ccc(F)cc2)ccn1CCc1ccc(CN2CCCC2)cc1 | 39%
